Source: ChEMBL document CHEMBL4414552, “Homotrimerization Approach in the Design of Thrombospondin-1 Mimetic Peptides with Improved Potency in Triggering Regulated Cell Death of Cancer Cells” (J Med Chem, 2019)
Active and inactive are the calls of the source. The calls are words filed in the database; no cut-off is given here. Square brackets hold non-standard residues; d marks the D form. Peptide text beside a SMILES is read from it. NMeR = CN[C@@H](CCCNC(=N)N)C(=O)O; Nle = CCCC[C@H](N)C(=O)O

Columns and labels:
MEC1 [1] = test: Cytotoxicity against human MEC1 cells assessed as induction of cell death at 200 uM after 6 hrs by annexin V/propidium iodide staining based flow cytometric analysis relative to control; type: functional
MEC1 [2] = test: Induction of cell death in human MEC1 cells at 50 uM in presence of PLCgamma1 inhibitor U73122 administered 1 hr post U73122 treatment in serum-free medium by annexin V-APC/propidium iodide staining based flow cytometric analysis; type: functional
How it was run: (§1)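 Peptide was then added at 5 or 50 μM in serum-free medium for 2 h. Cell death was read by Ann-V/PI flow cytometry and normalized to each peptide's control to give an index. Mean ± SD of at least two experiments.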

A549 [3] = test: Induction of cell death in human A549 cells at 100 uM in presence of PLCgamma1 inhibitor U73122 administered 1 hr post U73122 treatment in serum-free medium by annexin V-APC/propidium iodide staining based flow cytometric analysis; type: functional
How it was run: (§2)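 Peptide was then added at 10 or 100 μM in serum-free medium for 6 h. Cell death was read by Ann-V/PI flow cytometry and trypan blue counting. A cell death index was obtained by normalizing to each peptide's control. Mean ± SD of two experiments.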

A549 [4] = test: Disruption of membrane integrity in human A549 cells assessed as increase in adenylate kinase release at 200 uM by ToxiLight bioassay; type: functional, cell-based
A549 [5] = test: Induction of cell death in human A549 cells at 100 uM in presence of ryanodine inhibitor dantrolene administered 1 hr post dantrolene treatment in serum-free medium by annexin V-APC/propidium iodide staining based flow cytometric analysis; type: functional; how it was run: as §2
[6] = target: T1, Leukocyte surface antigen CD47 (Homo sapiens, UniProt Q08722); test: Agonist activity at CD47 in human MEC1 cells assessed as activation of PLCgamma1-induced calcium-mediated caspase-independent cell death at 200 uM after 2 hrs by microscopic method; type: cell-based
T1 sequence (Q08722 whole entry): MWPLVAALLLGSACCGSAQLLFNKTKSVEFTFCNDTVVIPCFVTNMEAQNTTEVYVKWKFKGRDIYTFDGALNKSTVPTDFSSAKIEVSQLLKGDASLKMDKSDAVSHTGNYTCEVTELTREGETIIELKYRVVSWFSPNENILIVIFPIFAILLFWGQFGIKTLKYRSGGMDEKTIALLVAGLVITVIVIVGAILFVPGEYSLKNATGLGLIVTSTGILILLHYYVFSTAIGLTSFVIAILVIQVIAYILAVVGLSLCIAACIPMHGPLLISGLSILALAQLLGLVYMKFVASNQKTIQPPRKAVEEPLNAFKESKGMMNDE
How it was run: (§3)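 MEC-1 CLL cells kept in Advanced RPMI 1640 with 10% FCS, 2 mM L-glutamine and penicillin–streptomycin. Cells were treated with peptide in complete medium for 2 h, then examined by light microscopy at 20X for morphology and cell aggregation.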

MEC1 [7] = test: Induction of cell death in human MEC1 cells at 50 uM in presence of IP3R inhibitor 2-APB administered 1 hr post 2-APB treatment in serum-free medium by annexin V-APC/propidium iodide staining based flow cytometric analysis; type: functional; how it was run: as §1
A549 [8] = test: Induction of cell death in human A549 cells assessed as reduction in cell index at 200 uM measured every minute for first 2 hrs followed by every hour for 24 hrs by RTCA analysis; type: functional, cell-based
A549 [9] = test: Induction of cell death in human A549 cells at 100 uM in presence of extracellular calcium chelator BAPTA administered 30 mins post BAPTA treatment in serum-free medium by annexin V-APC/propidium iodide staining based flow cytometric analysis; type: functional
MEC1 [10] = test: Induction of cell aggregation in human MEC1 at 200 uM after 2 hrs by microcopic method; type: functional, cell-based; how it was run: as §3
MEC1 [11] = test: Cytotoxicity against human MEC1 cells assessed as induction of cell death after 2 hrs by annexin V/propidium iodide staining based flow cytometric analysis; type: functional; conditions: MEC1, 2 h, read-out: LC50 (the source's name)
How it was run: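 MEC-1 CLL cells (TP53-dysfunctional) maintained in Advanced RPMI 1640 with 10% fetal calf serum, 2 mM L-glutamine and penicillin–streptomycin. Peptide treatment for 2 h in complete medium. Ann-V-APC (0.1 μg/mL) and PI (0.5 μg/mL) staining, read by flow cytometry. Cell death taken as the sum of AnnV+/PI- and AnnV+/PI+ events. Mean ± SD of at least three independent experiments.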

MEC1 [12] = test: Induction of cell death in human MEC1 cells at 50 uM in presence of ryanodine inhibitor dantrolene/PLCgamma1 inhibitor U73122/IP3R inhibitor 2-APB by annexin V-APC/propidium iodide staining based flow cytometric analysis; type: functional; how it was run: as §1
MEC1 [13] = test: Induction of cell death in human MEC1 cells at 50 uM in presence of ryanodine inhibitor dantrolene administered 1 hr post dantrolene treatment in serum-free medium by annexin V-APC/propidium iodide staining based flow cytometric analysis; type: functional; how it was run: as §1
A549 [14] = test: Induction of cell death in human A549 cells at 100 uM administered 30 mins post Q-VD-OPh treatment in serum-free medium by propidium iodide staining based flow cytometric analysis; type: functional
MEC1 [15] = test: Induction of cell death in human MEC1 cells at 50 uM in presence of extracellular calcium chelator BAPTA administered 30 mins post BAPTA treatment in serum-free medium by Annexin V-APC/propidium iodide staining based flow cytometric analysis; type: functional
A549 [16] = test: Cytotoxicity against human A549 cells assessed as induction of cell death after 6 hrs by annexin V-APC/propidium iodide staining based flow cytometric analysis; type: functional; conditions: A549, 6 h, read-out: LC50 (the source's name)
How it was run: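 A549 cells kept in Advanced RPMI 1640 with 10% fetal calf serum, 2 mM L-glutamine and penicillin–streptomycin. Peptides at the indicated concentrations in this complete medium for 6 h. Cells stained with Ann-V-APC (0.1 μg/mL) and PI (0.5 μg/mL), then read by flow cytometry. Values are means ± SD of two independent experiments.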

MEC1 [17] = test: Induction of cell death in human MEC1 cells at 50 uM in presence of caspase inhibitor Q-VD-OPH administered 30 mins post Q-VD-OPH treatment in serum-free medium by Annexin V-APC/propidium iodide staining based flow cytometric analysis; type: functional
A549 [18] = test: Induction of cell death in human A549 cells at 100 uM in presence of IP3R inhibitor 2-APB administered 1 hr post 2-APB treatment in serum-free medium by annexin V-APC/propidium iodide staining based flow cytometric analysis; type: functional; how it was run: as §2
A549 [19] = test: Induction of cell death in human A549 cells at 100 uM in presence of ryanodine inhibitor dantrolene/PLCgamma1 inhibitor U73122/IP3R inhibitor 2-APB by annexin V-APC/propidium iodide staining based flow cytometric analysis; type: functional; how it was run: as §2
[20] = target: T1, Leukocyte surface antigen CD47; test: Binding affinity to CD47 in biotinylated human MEC1 cell membranes by biolayer interferometry
How it was run: (§4)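 Biotinylated membrane preparations from MEC-1 cells were loaded onto SuperStreptavidin biosensors. Binding was measured by bilayer interferometry (Octet RED96) in PBS with 0.2% BSA and 1% DMSO at 30 °C. Affinities are given as apparent Kd estimates.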

[21] = Solubility of the compound in PBS with 0.05% Tween 20 and 1% DMSO; type: physicochemical; conditions: buffer
[22] = Aggregation property of the compound in pure water; type: physicochemical; conditions: buffer
Serum = test: Aggregation property of the compound in human serum; type: ADME, cell-free
[23] = Aggregation property of the compound in water; type: physicochemical; conditions: buffer
[24] = Aggregation property of the compound in phosphate buffer; type: physicochemical
[25] = target: T1, Leukocyte surface antigen CD47; test: Binding affinity to CD47 in biotinylated human MEC1 cell membranes at 300 uM by biolayer interferometry; how it was run: as §4
MEC1 [26] = test: Cytotoxicity against human MEC1 cells assessed as induction of cell death at 300 uM after 6 hrs by annexin V/propidium iodide staining based flow cytometric analysis relative to control; type: functional

CSCC[C@@H](C(=O)N[C@@H](Cc1c[nH]c2ccccc12)C(=O)N[C@@H](CCCCN)C(=O)N[C@H](CCCCN)C(=O)O)N(C)C(=O)[C@@H](NC(=O)[C@@H](NC(=O)[C@H](Cc1ccc(O)cc1)NC(=O)[C@H](Cc1ccccc1)NC(=O)[C@H](CCCNC(=N)N)NC(=O)[C@H](N)CCCCN)C(C)C)C(C)C
Activity (MEC1 [1]): 11%

CSCC[C@H](NC(=O)[C@@H](NC(=O)[C@@H](NC(=O)[C@H](Cc1ccc(O)cc1)NC(=O)[C@H](Cc1ccccc1)NC(=O)[C@H](CCCNC(=N)N)NC(=O)[C@H](N)CCCCN)C(C)C)C(C)C)C(=O)N[C@@H](Cc1c[nH]c2ccccc12)C(=O)N[C@@H](CCCCN)C(=O)N[C@H](CCCCN)C(=O)O
Activity (MEC1 [2]): inactive | Activity (A549 [3]): inactive | Activity (A549 [4]): Active | Activity (A549 [5]): inactive | Activity (MEC1 [1]): 67% | Activity [6]: Active | Activity (MEC1 [7]): inactive | Activity (A549 [8]): Active | Activity (A549 [9]): inactive | Activity (MEC1 [10]): inactive | CC50 (MEC1 [11]): 200 µM | Activity (MEC1 [12]): inactive | Activity (MEC1 [13]): inactive | Activity (A549 [14]): inactive | Activity (MEC1 [15]): inactive | CC50 (A549 [16]): 200 µM | Activity (MEC1 [17]): inactive | Activity (A549 [18]): inactive | Activity (A549 [19]): inactive

CCCC[C@H](NC(=O)[C@@H](NC(=O)[C@@H](NC(=O)[C@H](Cc1ccc(O)cc1)NC(=O)[C@H](Cc1ccccc1)NC(=O)[C@H](CCCNC(=N)N)N(C)C(=O)[C@H](N)CCCCN)C(C)C)C(C)C)C(=O)N[C@@H](Cc1c[nH]c2ccccc12)C(=O)N[C@@H](CCCCN)C(=O)N[C@H](CCCCN)C(=O)O (H-[dK][NMeR]FYVV[Nle]WK[dK]-OH)
Activity (MEC1 [2]): inactive | Activity (A549 [3]): inactive | Activity (A549 [4]): Active | Kd [20]: 8.6 µM | Activity (A549 [5]): inactive | Activity (MEC1 [1]): 59% | Activity [6]: Active | solubility [21]: Soluble | Activity (MEC1 [7]): inactive | Activity (A549 [8]): Active | Activity [22]: Not Active | Activity (A549 [9]): inactive | Activity (MEC1 [10]): inactive | CC50 (MEC1 [11]): 200 µM | Activity (MEC1 [12]): inactive | Activity (MEC1 [13]): inactive | Activity (A549 [14]): inactive | Activity (MEC1 [15]): inactive | Activity (Serum): Not Active | Activity [23]: Not Active | CC50 (A549 [16]): 200 µM | Activity [24]: Not Active | Activity (MEC1 [17]): inactive | Activity (A549 [18]): inactive | Activity (A549 [19]): inactive

CC(C)C[C@H](NC(=O)[C@@H](NC(=O)[C@@H](NC(=O)[C@H](Cc1ccc(O)cc1)NC(=O)[C@H](Cc1ccccc1)NC(=O)[C@H](CCCNC(=N)N)N(C)C(=O)[C@H](N)CCCCN)C(C)C)C(C)C)C(=O)N[C@@H](Cc1c[nH]c2ccccc12)C(=O)N[C@@H](CCCCN)C(=O)N[C@H](CCCCN)C(=O)O (H-[dK][NMeR]FYVVLWK[dK]-OH)
Kd [20]: 15 µM | Activity (MEC1 [1]): 26%

CCCC[C@H](NC(=O)[C@@H](NC(=O)[C@@H](NC(=O)[C@H](Cc1ccc(O)cc1)NC(=O)[C@H](Cc1ccccc1)NC(=O)[C@H](CCCNC(=N)N)N(C)C(C)=O)C(C)C)C(C)C)C(=O)N[C@@H](Cc1c[nH]c2ccccc12)C(=O)N[C@@H](CCCCN)C(N)=O
Kd [20]: 20 µM | Activity (MEC1 [1]): 51%

H-KWVKYRVMFK-OH
Activity [20]: inactive | Activity (MEC1 [1]): inactive | Activity [25]: inactive | Activity (MEC1 [26]): inactive

CSCC[C@H](NC(=O)[C@@H](NC(=O)[C@@H](NC(=O)[C@H](Cc1ccc(O)cc1)NC(=O)[C@H](Cc1ccccc1)NC(=O)[C@H](CCCNC(=N)N)N(C)C(=O)[C@H](N)CCCCN)C(C)C)C(C)C)C(=O)N[C@@H](Cc1c[nH]c2ccccc12)C(=O)N[C@@H](CCCCN)C(=O)N[C@H](CCCCN)C(=O)O
Kd [20]: 21 µM | Activity (MEC1 [1]): 54%
